Measured values reported in ChEMBL document CHEMBL1926565, “Synthesis, antiproliferative activities and telomerase inhibition evaluation of novel asymmetrical 1,2-disubstituted amidoanthraquinone derivatives” (Eur J Med Chem, 2012).

What was measured:
[1] = test system: OVCAR-8; experiment: Cytotoxicity against human OVCAR8 cells assessed as cellular growth at 10 uM; type: functional
Summary of the method: (§1)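 Single-dose screen run by the NCI across its 60-human-tumour-cell-line panel; growth recorded for each cell line.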

[2] = test system: SK-OV-3; experiment: Cytotoxicity against human SKOV3 cells assessed as cellular growth at 10 uM; type: functional
[3] = test system: ACHN; experiment: Cytotoxicity against human ACHN cells assessed as cellular growth at 10 uM; type: functional; summary of the method: as §1
[4] = test system: CAKI-1; experiment: Cytotoxicity against human Caki1 cells assessed as cellular growth at 10 uM; type: functional; summary of the method: as §1
[5] = test system: RXF 393; experiment: Cytotoxicity against human RXF393 cells assessed as cellular growth at 10 uM; type: functional; summary of the method: as §1
[6] = test system: MCF7; experiment: Cytotoxicity against human MCF7 cells assessed as cellular growth at 10 uM; type: functional; summary of the method: as §1
[7] = test system: MDA-MB-468; experiment: Cytotoxicity against human MDA-MB-468 cells assessed as cellular growth at 10 uM; type: functional; summary of the method: as §1
[8] = test system: SR; experiment: Anticancer activity against human SR cells; type: functional
Summary of the method: (§2)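 NCI 60-human-tumour-cell-line panel. Selected analogues were first run at one dose, then some were carried into multi-dose testing. GI50 (50% growth inhibition), TGI (total growth inhibition) and LC50 (50% cell kill) were read as values interpolated where the dose–response curves cross these levels.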

[9] = test system: K562; experiment: Anticancer activity against human K562 cells; type: functional; summary of the method: as §2
[10] = test system: RPMI-8226; experiment: Anticancer activity against human RPMI8226 cells; type: functional; summary of the method: as §2
[11] = test system: EKVX; experiment: Anticancer activity against human EKVX cells; type: functional; summary of the method: as §2
[12] = test system: HOP-92; experiment: Anticancer activity against human HOP92 cells; type: functional; summary of the method: as §2
[13] = test system: NCI-H226; experiment: Anticancer activity against human NCI-H226 cells; type: functional; summary of the method: as §2
[14] = test system: NCI-H23; experiment: Anticancer activity against human NCI-H23 cells; type: functional; summary of the method: as §2
[15] = test system: COLO 205; experiment: Anticancer activity against human COLO205 cells; type: functional; summary of the method: as §2
[16] = test system: HCT-116; experiment: Anticancer activity against human HCT116 cells; type: functional; summary of the method: as §2
[17] = test system: HCT-15; experiment: Anticancer activity against human HCT15 cells; type: functional; summary of the method: as §2
[18] = test system: HT-29; experiment: Anticancer activity against human HT-29 cells; type: functional; summary of the method: as §2
[19] = test system: KM12; experiment: Anticancer activity against human KM12 cells; type: functional; summary of the method: as §2
[20] = test system: SW-620; experiment: Anticancer activity against human SW620 cells; type: functional
[21] = test system: SNB-19; experiment: Anticancer activity against human SNB19 cells; type: functional; details: read-out: LC50 (the source's name)
Summary of the method: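 Tested by the NCI in its 60-human-tumour-cell-line panel. Dose-response curves were run, and GI₅₀ (50% growth inhibition), TGI (total growth inhibition) and LC₅₀ (50% cell killing) were read as interpolated concentrations where the curves cross those levels.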

[22] = test system: SNB-75; experiment: Anticancer activity against human SNB75 cells; type: functional; summary of the method: as §2
[23] = test system: U-251; experiment: Anticancer activity against human U251 cells; type: functional
[24] = test system: M14; experiment: Anticancer activity against human M14 cells; type: functional; summary of the method: as §2
[25] = test system: MDA-MB-435; experiment: Anticancer activity against human MDA-MB-435 cells; type: functional; summary of the method: as §2
[26] = test system: SK-MEL-2; experiment: Anticancer activity against human SK-MEL-2 cells; type: functional; summary of the method: as §2
[27] = test system: SK-MEL-28; experiment: Anticancer activity against human SK-MEL-28 cells; type: functional; summary of the method: as §2
[28] = test system: UACC-257; experiment: Anticancer activity against human UACC257 cells; type: functional
[29] = test system: OVCAR-3; experiment: Anticancer activity against human OVCAR3 cells; type: functional; summary of the method: as §2
[30] = test system: OVCAR-5; experiment: Anticancer activity against human OVCAR5 cells; type: functional; summary of the method: as §2
[31] = test system: NCI/ADR-RES; experiment: Anticancer activity against human NCI/ADR-RES cells; type: functional; summary of the method: as §2
[32] = test system: 786-0; experiment: Anticancer activity against human 786-0 cells; type: functional; summary of the method: as §2
[33] = test system: SN12C; experiment: Anticancer activity against human SN12C cells; type: functional; summary of the method: as §2
[34] = test system: UO-31; experiment: Anticancer activity against human UO31 cells; type: functional
[35] = test system: PC-3; experiment: Anticancer activity against human PC3 cells; type: functional; summary of the method: as §2
[36] = test system: DU-145; experiment: Anticancer activity against human DU145 cells; type: functional; summary of the method: as §2
[37] = test system: BT-549; experiment: Anticancer activity against human BT549 cells; type: functional; summary of the method: as §2
[38] = test system: EKVX; experiment: Cytotoxicity against human EKVX cells assessed as cellular growth at 10 uM; type: functional; summary of the method: as §1
[39] = test system: NCI-H226; experiment: Cytotoxicity against human NCI-H226 cells assessed as cellular growth at 10 uM; type: functional; summary of the method: as §1
[40] = test system: NCI-H522; experiment: Cytotoxicity against human NCI-H522 cells assessed as cellular growth at 10 uM; type: functional; summary of the method: as §1
[41] = test system: SF-268; experiment: Cytotoxicity against human SF268 cells assessed as cellular growth at 10 uM; type: functional; summary of the method: as §1
[42] = test system: SNB-19; experiment: Cytotoxicity against human SNB19 cells assessed as cellular growth at 10 uM; type: functional
[43] = test system: LOX IMVI; experiment: Cytotoxicity against human LOXIMVI cells assessed as cellular growth at 10 uM; type: functional; summary of the method: as §1
[44] = test system: MDA-MB-435; experiment: Cytotoxicity against human MDA-MB-435 cells assessed as cellular growth at 10 uM; type: functional; summary of the method: as §1
[45] = target: Telomerase reverse transcriptase (Homo sapiens) (UniProt O14746); experiment: Residual activity of human TERT in H1299 cells at 10 uM after 24 hrs by SEAP reporter gene assay
[46] = target: Telomerase reverse transcriptase (Homo sapiens) (UniProt O14746); experiment: Residual activity of human TERT in H1299 cells at 100 uM after 24 hrs by SEAP reporter gene assay
[47] = read-out: LC50 (the source's name)

Sequence of Telomerase reverse transcriptase (Homo sapiens) (O14746 whole entry): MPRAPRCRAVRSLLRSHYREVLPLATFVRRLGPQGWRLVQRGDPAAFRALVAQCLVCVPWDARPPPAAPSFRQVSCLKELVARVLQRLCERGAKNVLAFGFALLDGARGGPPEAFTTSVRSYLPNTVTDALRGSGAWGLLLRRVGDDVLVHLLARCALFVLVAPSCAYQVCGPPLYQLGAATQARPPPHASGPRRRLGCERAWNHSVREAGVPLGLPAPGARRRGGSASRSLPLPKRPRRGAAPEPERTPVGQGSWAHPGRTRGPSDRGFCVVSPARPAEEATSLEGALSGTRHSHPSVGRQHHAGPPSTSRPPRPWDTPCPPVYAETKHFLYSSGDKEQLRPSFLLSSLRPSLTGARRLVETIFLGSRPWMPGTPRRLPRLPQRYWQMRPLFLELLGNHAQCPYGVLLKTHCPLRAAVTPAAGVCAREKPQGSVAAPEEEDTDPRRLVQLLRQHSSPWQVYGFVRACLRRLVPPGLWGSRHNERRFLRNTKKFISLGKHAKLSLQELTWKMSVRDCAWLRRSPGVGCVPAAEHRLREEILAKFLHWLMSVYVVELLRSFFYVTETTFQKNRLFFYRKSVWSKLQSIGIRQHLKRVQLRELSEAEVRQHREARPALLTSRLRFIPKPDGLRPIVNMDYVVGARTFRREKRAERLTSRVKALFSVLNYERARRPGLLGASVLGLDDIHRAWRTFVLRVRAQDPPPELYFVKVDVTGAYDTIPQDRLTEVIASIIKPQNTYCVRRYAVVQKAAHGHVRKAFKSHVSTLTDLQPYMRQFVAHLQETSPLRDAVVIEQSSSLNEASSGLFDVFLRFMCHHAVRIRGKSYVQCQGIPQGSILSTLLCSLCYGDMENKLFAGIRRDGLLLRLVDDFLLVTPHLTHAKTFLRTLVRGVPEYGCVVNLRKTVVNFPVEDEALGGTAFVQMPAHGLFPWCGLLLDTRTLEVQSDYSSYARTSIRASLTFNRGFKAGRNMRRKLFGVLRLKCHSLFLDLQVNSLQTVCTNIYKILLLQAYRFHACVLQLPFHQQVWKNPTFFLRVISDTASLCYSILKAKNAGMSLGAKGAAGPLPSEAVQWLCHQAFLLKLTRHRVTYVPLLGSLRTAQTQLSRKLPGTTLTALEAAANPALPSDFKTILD

Cc1ccc(C(=O)Nc2c(NC(=O)CN3CCN(C)CC3)ccc3c2C(=O)c2ccccc2C3=O)cc1
Activity [1]: 46.43% | Activity [2]: 108.91% | Activity [3]: 49.87% | Activity [4]: 69.76% | Activity [5]: 68.84% | Activity [6]: 31.79% | Activity [7]: 7.43% | LC50 [8]: > 100 µM | TGI [8]: 4.65 µM | GI50 [9]: 2.09 µM | GI50 [10]: 3.25 µM | LC50 (50% cell kill) [10]: > 100 µM | TGI [10]: > 100 µM | TGI [11]: > 100 µM | CC50 [11, 47]: > 100 µM | GI50 [12]: 0.87 µM | LC50 (concentration giving 50% cell kill) [12]: > 100 µM | TGI [12]: 9.19 µM | GI50 [13]: > 100 µM | TGI [13]: > 100 µM | CC50 [13, 47]: > 100 µM | GI50 [14]: > 100 µM | LC50 (50% cell kill) [14]: > 100 µM | TGI [14]: > 100 µM | GI50 [15]: 2.22 µM | LC50 [15]: > 100 µM | TGI [15]: 4.08 µM | GI50 [16]: 3.08 µM | TGI [16]: > 100 µM | CC50 [16, 47]: > 100 µM | GI50 [17]: 3.36 µM | LC50 [17]: > 100 µM | TGI [17]: > 100 µM | GI50 [18]: 3.09 µM | TGI [18]: > 100 µM | CC50 [18, 47]: > 100 µM | LC50 [19]: > 100 µM | TGI [19]: > 100 µM | TGI [20]: > 100 µM | CC50 [20, 47]: > 100 µM | CC50 [21]: > 100 µM | GI50 [22]: > 100 µM | TGI [22]: > 100 µM | CC50 [22, 47]: > 100 µM | GI50 [23]: 3.64 µM | TGI [23]: > 100 µM | CC50 [23, 47]: > 100 µM | GI50 [24]: 2.22 µM | TGI [24]: 4.65 µM | GI50 [25]: 3.13 µM | TGI [25]: > 100 µM | CC50 [25, 47]: > 100 µM | GI50 [26]: > 100 µM | TGI [26]: > 100 µM | CC50 [26, 47]: > 100 µM | GI50 [27]: 1.87 µM | GI50 [28]: 2.23 µM | TGI [28]: 5.81 µM | CC50 [28, 47]: > 100 µM | GI50 [29]: 2.43 µM | CC50 [29, 47]: > 100 µM | GI50 [30]: > 100 µM | TGI [30]: > 100 µM | CC50 [30, 47]: > 100 µM | TGI [31]: > 100 µM | CC50 [31, 47]: > 100 µM | GI50 [32]: 5.61 µM | TGI [32]: > 100 µM | CC50 [32, 47]: > 100 µM | TGI [33]: > 100 µM | CC50 [33, 47]: > 100 µM | TGI [34]: > 100 µM | CC50 [34, 47]: > 100 µM | TGI [35]: > 100 µM | CC50 [35, 47]: > 100 µM | GI50 [36]: > 100 µM | TGI [36]: > 100 µM | CC50 [36, 47]: > 100 µM | GI50 [37]: > 100 µM | TGI [37]: > 100 µM | CC50 [37, 47]: > 100 µM | Activity [38]: 78.07% | Activity [39]: 93.87% | Activity [40]: 88.21% | Activity [41]: 59.11% | Activity [42]: 68.75% | Activity [43]: 1.24% | Activity [44]: 11.15% | residual activity [45]: 29% | residual activity [46]: 8%
